Laboratory results as given in ChEMBL document CHEMBL4819027, “Design, synthesis and biological evaluation of novel 2-(4-(1H-indazol-6-yl)-1H-pyrazol-1-yl)acetamide derivatives as potent VEGFR-2 inhibitors” (Eur J Med Chem, 2021).
Active and inactive are the calls of the source. The rule behind the calls is not given here.

How the values were obtained:
HGC-27 [1] = assay: Antimigratory activity against human HGC-27 cells assessed as relative closure of scratches at 0.5 uM measured after 6 hrs by scratch wound healing assay relative to control; type: functional
Summary of the method: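 HGC-27 monolayers at 80–90% confluence were serum-starved 12 h, then scratched to give 1 mm lanes. After a PBS wash, cells received complete medium with or without compound (0.1, 0.5, 1 μM). Wounds were imaged at 0, 6 and 24 h. Relative scratch closure was quantified against untreated control; mean ± SD of three experiments.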

HGC-27 [2] = assay: Induction of apoptosis in human HGC-27 cells assessed as necrotic cells level at 0.1 uM incubated for 24 hrs by propidium iode and annexin V-FITC staining based flow cytometry (reference value: 1.64%); type: functional
Summary of the method: (§1)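 HGC-27 cells (1.0 × 10⁶ per 60 mm dish) were treated 24 h with 0.1% DMSO or compound (0.1, 0.5, 1 μM). Cells were stained with Annexin V-FITC in HEPES/NaCl/CaCl₂ binding buffer (pH 7.4) for 15 min at room temperature, then with PI for 10 min. About 10 000 events were acquired by flow cytometry to give viable, early apoptotic, late apoptotic and necrotic fractions.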

HGC-27 [3] = assay: Inhibition of cell migration at human HGC-27 cells in 0.1 to 1 uM measured up to 24 hrs by microscopic based wound healing assay; type: functional; details: dose 0.1-1 µM, time hrs <=24, TDE = time-dependent effect
Summary of the method: (§2)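 HGC-27 grown to 80–90% confluence in 6-well plates, serum-starved 12 h, scratched with 200 µL tip (~1 mm lane). Washed, then given complete medium alone or with compound (0.1, 0.5, 1 µM) or sorafenib positive control. Imaged by inverted microscope at 0, 6 and 24 h; relative scratch closure quantified; mean ± SD, three independent experiments.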

HGC-27 [4] = assay: Inhibition of cell migration at human HGC-27 cells measured up to 24 hrs by microscopic based wound healing assay; type: functional; details: dose 0.1-1 µM, time hrs <=24; summary of the method: as §2
HGC-27 [5] = assay: Induction of apoptosis in human HGC-27 cells assessed as total apoptotic cells level at 1 uM incubated for 24 hrs by propidium iode and annexin V-FITC staining based flow cytometry; type: functional; summary of the method: as §1
A549 = assay: Antiproliferative activity against human A549 cells assessed as cell growth inhibition after 72 hrs by MTT assay; type: functional, cell-based; details: A549, 72 h
Summary of the method: (§3)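 Log-phase cells were seeded at 5 × 10³ per well and attached 24 h. HT-29 and GES-1 were grown in DMEM-based medium, A549/HepG2/HGC-27 in RPMI-1640, HUVEC in ECM with ECGS; all media had 10% FBS. Cells were exposed to graded compound concentrations for 72 h at 37 °C. MTT (5 mg/mL stock) was added for 4 h, formazan dissolved in DMSO, and A490 read. IC50 was obtained by nonlinear sigmoidal regression; mean ± S.E. of three experiments.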

HGC-27 [6] = assay: Induction of intracellular ROS generation in human HGC-27cells incubated for 24 hrs by DCFH-DA staining-based flow cytometric analysis; type: functional, cell-based; details: dose 0.1-1 µM
Summary of the method: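 HGC-27 cells (5.0 × 10⁵ per well) were treated 24 h with compound (0.1, 0.5, 1 μM) or 0.1% DMSO. Harvested cells were loaded with 10 μM DCFH-DA in PBS for 20 min at 37 °C. Green fluorescence intensity was measured by flow cytometry.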

HGC-27 [7] = assay: Induction of apoptosis in human HGC-27 cells assessed as up regulation of Bax protein expression at measured after 24 hrs by Western blot analysis; type: functional, cell-based; details: dose 0.1-1 µM
Summary of the method: (§4)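 HGC-27 cells (1.0 × 10⁶ per 60 mm dish) were treated 24 h with 0.1% DMSO or compound (0.1, 0.5, 1 μM). Cells were lysed in RIPA with PMSF and phosphatase inhibitor, and protein measured by BCA. Lysates were run on 8–12% SDS-PAGE, transferred to nitrocellulose and probed with primary antibodies overnight at 4 °C, then HRP secondary. Bands were detected by ECL and densitometry; at least triplicate.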

GES1 = assay: Cytotoxicity against human GES-1 cells assessed as inhibition of cell growth incubated for 72 hrs by MTT assay; type: cell-based; details: GES1, 72 h; summary of the method: as §3
HepG2 = assay: Antiproliferative activity against human HepG2 cells assessed as cell growth inhibition after 72 hrs by MTT assay; type: functional, cell-based; details: HepG2, 72 h; summary of the method: as §3
HGC-27 [8] = assay: Downregulation of MMP-9 protein expression in human HGC-27 cells incubated for 24 hrs by immunoblot analysis; type: functional, cell-based; summary of the method: as §4
HGC-27 [9] = assay: Induction of apoptosis in human HGC-27 cells assessed as viable cells level at 0.5 uM incubated for 24 hrs by propidium iode and annexin V-FITC staining based flow cytometry (reference value: 96.0%); type: functional; summary of the method: as §1
[10] = biological target: Vascular endothelial growth factor receptor 2 (Homo sapiens, UniProt P35968); assay: Inhibition of VEGFR2 in human HGC-27 cells assessed as downregulation of VEGFR2 phosphorylation at Tyr1175 at 0.1 to 1 uM after 24 hrs by Westernblot analysis; type: cell-based; details: dose 0.1-1 µM
Summary of the method: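 HGC-27 cells (1.0 × 10⁶ per 60 mm dish) were treated 24 h with 0.1% DMSO or compound (0.1, 0.5, 1 μM). RIPA lysates with phosphatase inhibitor were quantified by BCA and resolved on 8–12% SDS-PAGE onto nitrocellulose. Blots were probed for p-VEGFR-2 (Tyr1175), p-PI3K (Tyr607), p-AKT (Thr308) and p-mTOR (Ser2448), with ECL detection and densitometry; mean ± SEM.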

Sequence of Vascular endothelial growth factor receptor 2 (P35968 whole entry): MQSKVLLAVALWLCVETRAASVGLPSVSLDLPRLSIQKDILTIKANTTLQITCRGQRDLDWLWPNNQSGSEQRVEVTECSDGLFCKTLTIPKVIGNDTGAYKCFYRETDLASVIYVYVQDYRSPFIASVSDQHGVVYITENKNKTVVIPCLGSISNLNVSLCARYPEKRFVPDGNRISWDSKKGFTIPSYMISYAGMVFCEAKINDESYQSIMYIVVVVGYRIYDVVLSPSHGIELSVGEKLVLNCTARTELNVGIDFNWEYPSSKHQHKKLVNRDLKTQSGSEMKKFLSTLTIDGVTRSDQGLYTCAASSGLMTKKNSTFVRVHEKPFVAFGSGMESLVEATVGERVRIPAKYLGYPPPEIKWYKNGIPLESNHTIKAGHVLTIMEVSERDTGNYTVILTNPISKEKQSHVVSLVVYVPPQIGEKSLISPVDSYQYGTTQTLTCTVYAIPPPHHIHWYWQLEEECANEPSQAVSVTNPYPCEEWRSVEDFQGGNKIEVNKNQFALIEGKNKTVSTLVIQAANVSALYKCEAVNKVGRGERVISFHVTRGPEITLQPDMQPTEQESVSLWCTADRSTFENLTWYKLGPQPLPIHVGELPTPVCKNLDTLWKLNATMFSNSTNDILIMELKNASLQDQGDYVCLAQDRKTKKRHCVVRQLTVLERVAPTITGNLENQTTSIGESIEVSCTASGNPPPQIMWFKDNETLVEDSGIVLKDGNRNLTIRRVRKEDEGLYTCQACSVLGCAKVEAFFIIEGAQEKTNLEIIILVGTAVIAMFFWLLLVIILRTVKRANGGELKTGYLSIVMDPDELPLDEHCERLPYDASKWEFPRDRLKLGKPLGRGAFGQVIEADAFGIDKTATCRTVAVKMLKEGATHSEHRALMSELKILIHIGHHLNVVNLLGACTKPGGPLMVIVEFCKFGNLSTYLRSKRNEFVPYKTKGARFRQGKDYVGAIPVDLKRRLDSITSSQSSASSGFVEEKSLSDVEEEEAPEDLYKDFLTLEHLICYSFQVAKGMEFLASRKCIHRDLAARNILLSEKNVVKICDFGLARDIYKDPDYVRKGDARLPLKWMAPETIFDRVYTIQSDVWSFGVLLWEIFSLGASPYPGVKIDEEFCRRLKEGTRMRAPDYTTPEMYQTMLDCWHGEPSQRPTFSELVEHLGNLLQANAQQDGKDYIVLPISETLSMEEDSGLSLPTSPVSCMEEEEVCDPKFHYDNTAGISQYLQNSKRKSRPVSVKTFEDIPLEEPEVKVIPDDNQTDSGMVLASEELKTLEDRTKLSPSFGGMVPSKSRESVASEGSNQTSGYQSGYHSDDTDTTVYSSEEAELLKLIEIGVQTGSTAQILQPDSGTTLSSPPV

CC(=O)Nc1n[nH]c2cc(-c3cnn(CC(=O)Nc4ccc(C)c(C(F)(F)F)c4)c3)ccc12
inhibition at 0.5 µM (HGC-27 [1]): 9.5% | Activity (HGC-27 [2]): 2.12% | inhibition (HGC-27 [3]): Tde | inhibition (HGC-27 [4]): Dose-Dependent Effect | Activity (HGC-27 [5]): 28.8% | IC50 (A549): 4.31 µM | Activity (HGC-27 [6]): Dose-Dependent Effect | Activity (HGC-27 [7]): Dose-Dependent Effect | IC50 (GES1): 187 µM | IC50 (HepG2): 15 µM | inhibition (HGC-27 [8]): Dose-Dependent Effect | Activity (HGC-27 [9]): 69.7% | inhibition [10]: Active
